Bioassay records from PubChem BioAssay.
KCNQ1 act – potentiators or activators of human KCNQ1 potassium channel | B-score at 10 µM | AID 2648 | P51787 | 310,000 compounds, 0.35% hits | CHO-K1 KCNQ1, thallium flux FluxOR fluorescence; stronger effect = higher value;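 active = fluorescence ratio B-score, a plate-corrected score, at least three library SD, with initial intensity B-score within 5 SD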
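Doses: Single concentration per compound, DMSO matched to controls | Test system: KCNQ1-transfected CHO-K1 cells | Timing: 90 min dye loading and 20 min compound exposure, both at room temperature | Measured by: Kinetic FluxOR thallium fluorescence, 10-s 1-Hz baseline, 110-s post-stimulus read | Medium: Assay buffer with matched DMSO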
KCNK9 block – blocks the human KCNK9 two-pore domain potassium channel. HEK293 KCNK9, FluxOR thallium flux fluorescence; stronger effect = lower value. B-score at 10 µM. 310,000 compounds, 1.2% hits. AID 488922;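 active = ratio B-score over 3 SD below the library mean, with starting fluorescence within 5 SD of its mean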;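 note: negative B-score means less thallium flux so channel inhibition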
KCNQ1 block – blocks the human KCNQ1 potassium channel. P51787. CHO-K1 KCNQ1, FluxOR thallium flux fluorescence; stronger effect = higher value. B-score at 10 µM. 310,000 compounds, 1.3% hits. AID 2642;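 active = compounds whose thallium flux B-score, printed positive for inhibition, exceeds three library SD while starting fluorescence stays within three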;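 note: channel opened by potassium depolarization with thallium stimulus after 20 min compound exposure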
hERG protect – compounds protecting human hERG from proarrhythmic drug block; activation (rescue from dofetilide block), less the hit threshold, % at 10 µM; AID 1511; Q12809; 310,000 compounds, 0.51% hits; CHO-hERG, FluxOR thallium flux, dofetilide IC70 present;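 active = activation above the mean of controls blocked by dofetilide plus 5 SD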;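 note: thallium influx through hERG after potassium depolarization seen as dye fluorescence rise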
KCNK3 block – human KCNK3 channel inhibition, primary screen; B-score at 10 µM; 340,000 compounds, 0.84% hits; O14649; AID 602410; CHO-KCNK3 thallium flux, FluxOR fluorescence; stronger effect = lower value;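 active = B-score under library mean minus 4 SD, starting fluorescence ratio at most library mean plus 5 SD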;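 note: more negative B-score means stronger inhibition of thallium flux through KCNK3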
KCNK9 block conf – human KCNK9 inhibitor confirmation | shares compounds with KCNK9 block | HEK293 KCNK9 cells, FluxOR thallium flux fluorescence | inhibition, % at 10 µM | 4,900 compounds, 43% hits | AID 492992;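 active = thallium signal inhibited by more than 5 SD of the compound-free buffer control wells, on both duplicate plates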;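 note: 0% = assay buffer control wells without compound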
Kir21 sel – mouse Kir2.1 off-target activity of KCNK9 modulators; AID 492993; shares compounds with KCNK9 block; Kir2.1 cells, FluxOR thallium flux fluorescence; 4,900 compounds, 4% hits; inhibition, % at 10 µM;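 active = thallium signal drop more than 5 SD beyond the mean of the no-compound control wells, seen in both duplicate plates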;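 note: signal is fluorescence rise after thallium addition divided by baseline fluorescence; plate controls were assay buffer only for no effect and full block by chlorpromazine control for full effect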
Target sequence (P35561 whole entry, looked up): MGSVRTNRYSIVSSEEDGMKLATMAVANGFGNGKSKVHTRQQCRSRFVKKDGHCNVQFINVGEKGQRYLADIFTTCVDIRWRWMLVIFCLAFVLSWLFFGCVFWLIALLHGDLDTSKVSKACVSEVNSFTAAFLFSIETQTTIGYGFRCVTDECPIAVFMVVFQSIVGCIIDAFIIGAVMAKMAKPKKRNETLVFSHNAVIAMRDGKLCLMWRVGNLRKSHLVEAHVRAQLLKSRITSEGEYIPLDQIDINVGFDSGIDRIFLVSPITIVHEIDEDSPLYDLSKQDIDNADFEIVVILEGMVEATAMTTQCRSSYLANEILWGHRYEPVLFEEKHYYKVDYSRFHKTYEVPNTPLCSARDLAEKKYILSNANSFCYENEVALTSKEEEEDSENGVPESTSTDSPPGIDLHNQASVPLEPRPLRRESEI
HEK293 Tl ctr – non-induced cell nonspecific activity of KCNK9 modulators; shares compounds with KCNK9 block; inhibition, % at 10 µM; non-induced KCNK9-HEK293, FluxOR thallium flux; 4,900 compounds, 40% hits;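 active = thallium signal drop beyond 5 SD of the untreated control mean, on both duplicate plates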;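 note: plate controls were buffer only IC0 wells for no effect and SID17386958 at its maximal inhibitory level for full effect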
Starred values were filed as active, the others as inactive. The list is not random: actives were taken first. Their share in the collection is about 3.1%.

What do the screens show for `Cc1cc2ccccn2c1C(=O)c1ccccc1F`?
KCNQ1 act: inactive; KCNK9 block: -12*; KCNQ1 block: inactive; hERG protect: -7; KCNK3 block: inactive; KCNK9 block conf: inactive; Kir21 sel: inactive; HEK293 Tl ctr: inactive

What do the screens show for `CCOc1ccc(S(=O)(=O)N(CC)CC(=O)NC2CCS(=O)(=O)C2)cc1` (stereo not given)?
KCNK3 block: inactive

Results for Cc1ccc(NC(=O)c2cccc(S(=O)(=O)N(C)C3CCCCC3)c2)nc1 ?
KCNQ1 act: inactive; KCNK9 block: inactive; KCNQ1 block: inactive; hERG protect: -16; KCNK3 block: inactive

Results for COc1ccc(NS(=O)(=O)c2cc(NC(=O)CCSc3ccccc3)ccc2OC)cc1 ?
KCNQ1 act: inactive; KCNK9 block: inactive; KCNQ1 block: inactive; hERG protect: 1; KCNK3 block: inactive; KCNK9 block conf: inactive; Kir21 sel: inactive; HEK293 Tl ctr: inactive

Results for Cc1cc(N/N=C/c2ccc(O)cc2O)nc(-n2nc(C)cc2C)n1 ?
KCNQ1 act: inactive; KCNK9 block: inactive; KCNQ1 block: inactive; hERG protect: -3; KCNK3 block: inactive

Results for Cc1ccc(C)c(C(=O)COC(=O)c2ccc(Br)o2)c1 ?
KCNQ1 act: inactive; KCNK9 block: -8.7*; KCNQ1 block: inactive; hERG protect: -8; KCNK3 block: inactive; KCNK9 block conf: 36%*; Kir21 sel: inactive; HEK293 Tl ctr: inactive

Results for CN(C)S(=O)(=O)c1cccc(NC(=O)c2cccc(S(=O)(=O)N3CCc4ccccc43)c2)c1 ?
KCNK3 block: inactive

Results for C/C(=N/NS(=O)(=O)c1ccc(C)cc1C)c1c[nH]c2ccccc12 ?
KCNQ1 act: inactive; KCNK9 block: inactive; KCNQ1 block: inactive; hERG protect: -15; KCNK3 block: inactive

What do the screens show for `Cc1[nH]c2ccc(C(=O)NCCCN(C)C3CCCCC3)cc2c1C`?
KCNQ1 act: inactive; KCNK9 block: inactive; KCNQ1 block: inactive; hERG protect: -10; KCNK3 block: inactive

Results for CC(C)(C)c1ccc(OCCOc2ccc(C(C)(C)C)cc2NC=O)c(NC=O)c1 ?
KCNQ1 act: inactive; KCNK9 block: -8.2*; KCNQ1 block: inactive; hERG protect: -9; KCNK3 block: inactive; KCNK9 block conf: 34%*; Kir21 sel: inactive; HEK293 Tl ctr: inactive

How did CSCC(=O)Nc1ccc(F)c(Cl)c1 do in these assays?
KCNQ1 act: inactive; KCNK9 block: inactive; KCNQ1 block: inactive; hERG protect: -7; KCNK3 block: inactive; KCNK9 block conf: inactive; Kir21 sel: inactive; HEK293 Tl ctr: inactive

Results for CCOc1ccccc1C(=O)Nc1ccc(C(=O)c2ccccc2)cc1 ?
KCNQ1 act: inactive; KCNK9 block: -13*; KCNQ1 block: inactive; hERG protect: -10; KCNK3 block: inactive; KCNK9 block conf: 76%*; Kir21 sel: inactive; HEK293 Tl ctr: 32%*

How did COc1ccc(CCN2CC(C(=O)N(C)Cc3ccc(C)o3)CCC2=O)cc1 (stereo not given) do in these assays?
KCNQ1 act: inactive; KCNK9 block: inactive; KCNQ1 block: inactive; hERG protect: -7; KCNK3 block: inactive

How did O=C1[C@@H]2[C@@H]3C[C@@H]([C@H]4ON=C(c5ccc(Cl)cc5Cl)[C@@H]34)[C@@H]2C(=O)N1C1CCCCC1 do in these assays?
KCNQ1 act: inactive; KCNK9 block: inactive; KCNQ1 block: inactive; hERG protect: -8; KCNK3 block: inactive; KCNK9 block conf: inactive; Kir21 sel: inactive; HEK293 Tl ctr: inactive

What do the screens show for `COc1cccc(C(=O)NNC(=O)c2ccccc2)c1`?
KCNQ1 act: inactive; KCNK9 block: inactive; KCNQ1 block: inactive; hERG protect: -6; KCNK3 block: inactive

Results for CNc1ccc(/C=C/C(=O)c2cccc3ccccc23)cc1[N+](=O)[O-] ?
KCNQ1 act: inactive; KCNK9 block: -11*; KCNQ1 block: inactive; hERG protect: -12; KCNK3 block: inactive; KCNK9 block conf: 48%*; Kir21 sel: inactive; HEK293 Tl ctr: 36%*

Results for O=C(NCc1ccc2c(c1)OCO2)c1ccc(N2CCCC2=O)cc1 ?
KCNQ1 act: inactive; KCNK9 block: inactive; KCNQ1 block: inactive; hERG protect: -13; KCNK3 block: inactive

How did O=c1c2ccccc2c(C=NCc2ccccn2)c(O)n1-c1ccccc1 do in these assays?
KCNQ1 act: inactive; KCNK9 block: inactive; KCNQ1 block: inactive; hERG protect: -3; KCNK3 block: inactive

Results for CCCC(Oc1ccc(Br)cc1)c1nc2c3cc(OC)c(OC)cc3nc(=S)n2[nH]1 (stereo not given) ?
KCNQ1 act: inactive; KCNK9 block: inactive; KCNQ1 block: inactive; hERG protect: -14; KCNK3 block: inactive; KCNK9 block conf: inactive; Kir21 sel: inactive; HEK293 Tl ctr: inactive

What do the screens show for `CNCCNC[C@H](Cc1cccc2ccccc12)NCCc1ccccc1`?
KCNK3 block: inactive

What do the screens show for `O=C(CCc1ccc(O)cc1)NNC(=S)NCCc1ccccc1`?
KCNQ1 act: inactive; KCNK9 block: inactive; KCNQ1 block: inactive; hERG protect: -7; KCNK3 block: inactive

What do the screens show for `COc1ccc(CC(=O)NNC(=O)c2cc(Cl)ccc2OC)cc1`?
KCNK3 block: inactive

How did OC(COCc1ccccc1)CN1CCCCC1 (stereo not given) do in these assays?
KCNQ1 act: inactive; KCNK9 block: inactive; KCNQ1 block: inactive; hERG protect: -4; KCNK3 block: inactive

How did COc1cccc(NC(=O)[C@H](CC(C)C)NC(=O)N2CCn3c2nc2ccccc23)c1 do in these assays?
KCNQ1 act: inactive; KCNK9 block: -9.9*; KCNQ1 block: inactive; hERG protect: -6; KCNK3 block: inactive; KCNK9 block conf: inactive; Kir21 sel: inactive; HEK293 Tl ctr: inactive
